Activity calls are given as the source filed them. The rule behind the calls is not given here.

Data set [1] relates to A549. The data set is described as follows: Antiproliferative activity against human A549 cells assessed as inhibition of cell growth incubated for 72 hrs by CCK-8 assay. It counts as functional.
A short description of data set [2]: AUC (0 to last) in Sprague-Dawley rat at 5 mg/kg, po measured upto 24 hrs by LC-MS/MS analysis. It counts as ADME, organism-based. Further details: dose 5 mg/kg, time < 24 hrs, route po. To be noted: in vivo.
The subject of data set [3] is NAMALVA. Put plainly: Antiproliferative activity against human NAMALVA cells assessed as inhibition of cell growth incubated for 72 hrs by CCK-8 assay. It counts as functional. The procedure, abridged: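 Plated at 10000 cells/well. Dose series topped at 10 uM for test compound and at 1 uM for the staurosporine reference. Read-outs were CC50 and maximum % inhibition.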

Data set [4] can be described thus: Metabolic stability in rat liver microsomes assessed as half-life preincubated for 10 mins followed by NADPH addition and measured upto 60 mins by LC-MS/MS analysis. It counts as ADME, Microsome. Conditions: time < 70 min.
For data set [5], the system named is NCI-H2052. Put plainly: Antiproliferative activity against human NCI-H2052 cells assessed as inhibition of cell growth incubated for 72 hrs by CCK-8 assay. It is filed as functional.
Data set [6] in a line: Antiproliferative activity against human T.Tn cells assessed as inhibition of cell growth incubated for 72 hrs by CCK-8 assay. It counts as functional.
Data set [7] concerns ASPC1. The data set is described as follows: Antiproliferative activity against human ASPC1 cells assessed as inhibition of cell growth incubated for 72 hrs by CCK-8 assay. It counts as functional. The procedure, abridged: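 5000 cells/well. Test compound was titrated from 10 uM and staurosporine control from 1 uM. Values are CC50 and maximum % inhibition.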
For data set [8], the target named is Tyrosine-protein kinase Mer (Homo sapiens) (UniProt Q12866). The data set is described as follows: Inhibition of Mer (unknown origin) at 1 uM.
Data set [9] relates to HCC827. Put plainly: Antiproliferative activity against human HCC827 cells assessed as inhibition of cell growth incubated for 72 hrs by CCK-8 assay. It is filed as functional.
The test system of data set [10] is NCI-H226. Put plainly: Antiproliferative activity against human NCI-H226 cells assessed as inhibition of cell growth incubated for 72 hrs by CCK-8 assay. It is filed as functional.
Data set [11] in a line: Clearance in Sprague-Dawley rat at 1 mg/kg, iv measured upto 24 hrs by LC-MS/MS analysis. Conditions: in vivo. It counts as ADME, organism-based.
Data set [12] has as its system PC-3. Put plainly: Antiproliferative activity against human PC-3 cells assessed as inhibition of cell growth incubated for 72 hrs by CCK-8 assay. It is filed as functional.
Data set [13] concerns A-375. Put plainly: Antiproliferative activity against human A-375 cells assessed as inhibition of cell growth incubated for 72 hrs by CCK-8 assay. It is filed as functional.
For data set [14], the target named is T1, Tyrosine-protein kinase receptor UFO (Homo sapiens, UniProt P30530).
T1 sequence (P30530 whole entry): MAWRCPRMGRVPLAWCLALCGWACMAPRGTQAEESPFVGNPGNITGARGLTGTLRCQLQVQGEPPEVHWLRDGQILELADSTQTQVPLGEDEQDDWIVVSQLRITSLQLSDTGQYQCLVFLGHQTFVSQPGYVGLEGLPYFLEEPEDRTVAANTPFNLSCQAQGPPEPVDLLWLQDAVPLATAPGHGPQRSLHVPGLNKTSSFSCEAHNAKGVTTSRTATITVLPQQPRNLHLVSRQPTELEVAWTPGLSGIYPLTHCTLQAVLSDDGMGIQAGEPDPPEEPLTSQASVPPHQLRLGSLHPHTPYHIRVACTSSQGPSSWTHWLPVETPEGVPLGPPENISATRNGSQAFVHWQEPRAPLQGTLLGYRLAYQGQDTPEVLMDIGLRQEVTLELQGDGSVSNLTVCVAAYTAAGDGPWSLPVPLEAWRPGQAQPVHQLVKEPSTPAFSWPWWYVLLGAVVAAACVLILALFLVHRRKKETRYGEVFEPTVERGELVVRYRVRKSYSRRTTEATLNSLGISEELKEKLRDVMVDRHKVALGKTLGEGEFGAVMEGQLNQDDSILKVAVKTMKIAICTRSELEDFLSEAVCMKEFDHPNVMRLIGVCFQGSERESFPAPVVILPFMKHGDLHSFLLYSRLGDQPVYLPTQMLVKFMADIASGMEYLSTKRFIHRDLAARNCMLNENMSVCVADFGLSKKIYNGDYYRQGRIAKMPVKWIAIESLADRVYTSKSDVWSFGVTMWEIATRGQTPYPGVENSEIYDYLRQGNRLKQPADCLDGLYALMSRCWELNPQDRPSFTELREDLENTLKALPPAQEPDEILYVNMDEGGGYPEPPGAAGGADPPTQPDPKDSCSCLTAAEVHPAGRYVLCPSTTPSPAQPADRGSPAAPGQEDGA
The data set is described as follows: Inhibition of human Axl using KKSRGDYMTMQIG as substrate incubated for 40 mins in the presence of [gamma33P]ATP by scintillation counting analysis.

For data set [15], the system named is 143B. The data set is described as follows: Antiproliferative activity against human 143B cells assessed as inhibition of cell growth incubated for 72 hrs by CCK-8 assay. It counts as functional.
The nature of data set [16]: Half-life in Sprague-Dawley rat at 5 mg/kg, po measured upto 24 hrs by LC-MS/MS analysis. It counts as ADME, organism-based. Conditions: in vivo.
The subject of data set [17] is OVCAR-3. The data set is described as follows: Antiproliferative activity against human OVCAR-3 cells assessed as inhibition of cell growth incubated for 72 hrs by CCK-8 assay. It is filed as functional.
The test system of data set [18] is Hep 3B2. The data set is described as follows: Antiproliferative activity against human Hep 3B2.1-7 cells assessed as inhibition of cell growth incubated for 72 hrs by CCK-8 assay. To be noted: Hep3B. It is filed as functional.
The test system of data set [19] is KYSE-510. The data set is described as follows: Antiproliferative activity against human KYSE-510 cells assessed as inhibition of cell growth incubated for 72 hrs by CCK-8 assay. It is filed as functional.

Chain of Tyrosine-protein kinase Mer (Homo sapiens) (Q12866 whole entry): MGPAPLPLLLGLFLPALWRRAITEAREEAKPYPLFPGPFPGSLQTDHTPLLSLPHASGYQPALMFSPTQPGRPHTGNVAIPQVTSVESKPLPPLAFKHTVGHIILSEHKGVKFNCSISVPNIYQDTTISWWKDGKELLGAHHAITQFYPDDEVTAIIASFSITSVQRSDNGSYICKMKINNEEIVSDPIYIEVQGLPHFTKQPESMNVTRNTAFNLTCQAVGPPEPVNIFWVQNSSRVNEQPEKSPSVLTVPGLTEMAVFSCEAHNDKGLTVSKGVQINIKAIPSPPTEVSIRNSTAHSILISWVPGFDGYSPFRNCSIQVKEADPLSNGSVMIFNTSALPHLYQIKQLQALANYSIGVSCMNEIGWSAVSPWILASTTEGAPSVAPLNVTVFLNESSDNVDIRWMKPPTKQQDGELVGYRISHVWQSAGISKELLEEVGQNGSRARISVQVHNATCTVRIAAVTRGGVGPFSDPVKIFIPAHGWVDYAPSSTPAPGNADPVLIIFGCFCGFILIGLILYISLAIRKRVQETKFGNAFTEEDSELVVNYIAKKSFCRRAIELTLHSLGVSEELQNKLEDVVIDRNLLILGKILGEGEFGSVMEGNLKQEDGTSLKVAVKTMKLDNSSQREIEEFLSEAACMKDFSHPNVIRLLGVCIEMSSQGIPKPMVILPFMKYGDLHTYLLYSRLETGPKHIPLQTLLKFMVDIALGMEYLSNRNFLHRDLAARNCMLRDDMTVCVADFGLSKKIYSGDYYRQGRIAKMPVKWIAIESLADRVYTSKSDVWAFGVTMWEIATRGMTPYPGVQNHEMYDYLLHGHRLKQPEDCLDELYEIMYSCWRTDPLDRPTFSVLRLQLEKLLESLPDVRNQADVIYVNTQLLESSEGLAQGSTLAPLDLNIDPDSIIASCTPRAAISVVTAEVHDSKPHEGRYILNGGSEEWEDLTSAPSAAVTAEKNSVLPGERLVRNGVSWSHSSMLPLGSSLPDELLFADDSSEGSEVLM

For the compound `CC(C)n1cnc(-c2ccccc2Nc2nc(Nc3ccc(N(C)C4CCN(C)CC4)cc3)ncc2Cl)n1`, the CC50 in data set [1] is 293 nM; in [3], 494 nM; in [5], 1180 nM; in data set [6] it was 119 nM; in data set [7], 755 nM; in [9], 2050 nM. The CC50 was found to be 1240 nM in [10]; 5590 nM in [12]; 23900 nM in data set [13]; 1340 nM in data set [15]; 224 nM in data set [17]; 81.2 nM in data set [18]. Moreover, the CC50 in [19] was determined as 117 nM. Also, the AUClast in [2] is 1180 ng·h/mL. The half-life in [4] was 0.472 h; in [16], 6.45 h. Further, in data set [8], the inhibition entry is “Active”. In addition, in data set [11], the clearance was 36.7 mL/min/kg. The IC50 in data set [14] worked out at 5 nM.

(Values after ChEMBL document CHEMBL5108089, “Structure-based discovery of potent inhibitors of Axl: design, synthesis, and biological evaluation” (RSC Med Chem, 2022).)
